# Results: ChEMBL document CHEMBL3808301, “Bioactive Iridoid Glycosides from the Whole Plants of Rehmannia chingii” (J Nat Prod, 2016)
# How the values were obtained:
# A549 = experiment: Cytotoxicity against human A549 cells by MTT assay; format: functional, cell-based
# HT-29 = experiment: Cytotoxicity against human HT-29 cells by MTT assay; format: functional, cell-based
# [1] = Cytotoxicity against human Bel7402 cells by MTT assay; format: functional, cell-based; details: Bel-7402
# [2] = Cytotoxicity against human BGC823 cells by MTT assay; format: functional, cell-based; details: BGC-823
# A2780 = experiment: Cytotoxicity against human A2780 cells by MTT assay; format: functional, cell-based
# [3] = Cytotoxicity against mouse BV2 cells assessed as cell viability by MTT assay; format: cell-based, BV-2; details: read-out: Activity
# Procedure, shortened: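 Murine microglial BV2 cells under the LPS-activation conditions of the NO assay. Viability read by MTT and expressed as a percentage of the LPS-only treatment group. Means ± SD from three independent experiments.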
# BV-2 = experiment: Inhibition of LPS-induced NO production in mouse BV2 cells assessed as reduction in nitrite level pretreated for 24 hrs before LPS treatment for additional 24 hrs by Griess reaction method; format: functional, cell-based
# Procedure, shortened: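 BV2 microglia plated and preincubated 24 h, then exposed to LPS 0.3 μg/mL for a further 24 h. Nitrite in the culture supernatant measured by Griess reaction at OD 550 nm against a NaNO2 standard. Curcumin served as positive control. IC50 given as mean ± SD of three independent experiments.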
# HepG2 = experiment: Hepatoprotective activity against APAP-induced toxicity in human HepG2 cells assessed as cell survival rate at 10 uM incubated for 48 hrs by MTT assay; format: functional; details: HepG2, 48 h, read-out: Survival
# Procedure, shortened: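 HepG2 cells grown in DMEM with 10% fetal calf serum and penicillin/streptomycin at 37 °C, 5% CO2, then seeded and incubated overnight. Test sample (10 μM) added together with APAP (final 8 mM) for 48 h. MTT at 0.5 mg/mL for 4 h, formazan dissolved in DMSO, absorbance read at 570 nm. Survival given as % of normal cells; bicyclol (10 μM) positive control; n = 3.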
SMILES,IC50 (A549) [µM],IC50 (HT-29) [µM],IC50 [1] [µM],IC50 [2] [µM],IC50 (A2780) [µM],viability [3] [%],IC50 (BV-2) [µM],viability at 10 µM (HepG2) [%]
OC[C@H]1O[C@@H](O[C@@H]2OC=C[C@H]3[C@H](O)[C@@H]4O[C@]4(CO)[C@@H]23)[C@H](O)[C@@H](O)[C@@H]1O [CATALPOL],> 10,> 10,> 10,> 10,> 10,86.1,7.3,69.1
C[C@]1(O)CCC2=CCO[C@@H](O[C@@H]3O[C@H](CO)[C@@H](O)[C@H](O)[C@H]3O)[C@@H]21,> 10,> 10,> 10,> 10,> 10,–,–,–
COC(=O)c1cc(OC)c2c(c1-c1c(CO)cc(OC)c3c1OCO3)OCO2 [BICYCLOL],–,–,–,–,–,–,–,66.5
C[C@]1(O)C[C@@H](O)[C@@H]2C=CO[C@@H](O[C@@H]3O[C@H](CO)[C@@H](O)[C@H](O)[C@H]3O)[C@@H]21,> 10,> 10,> 10,> 10,> 10,–,–,69.9
C[C@]1(O)C=CC2=CCO[C@@H](O[C@@H]3O[C@H](CO)[C@@H](O)[C@H](O)[C@H]3O)[C@@H]21,> 10,> 10,> 10,> 10,> 10,–,–,–
COc1cc(/C=C/C(=O)O[C@H]2[C@@H]3C=CO[C@@H](O[C@@H]4O[C@H](CO)[C@@H](O)[C@H](O)[C@H]4O)[C@@H]3[C@@]3(CO)O[C@@H]23)ccc1O,> 10,> 10,> 10,> 10,> 10,–,–,–
OC[C@H]1O[C@@H](O[C@@H]2OC=C[C@H]3[C@H](O[C@@H]4O[C@H](CO)[C@@H](O)[C@H](O)[C@H]4O)[C@@H]4O[C@]4(CO)[C@@H]23)[C@H](O)[C@@H](O)[C@@H]1O,> 10,> 10,> 10,> 10,> 10,–,–,–
C[C@H]1[C@H]2[C@H](O[C@@H]3O[C@H](COC(=O)/C=C/c4ccccc4)[C@@H](O)[C@H](O)[C@H]3O)OC=C(C(=O)O)[C@H]2C[C@@H]1O,> 10,> 10,> 10,> 10,> 10,–,–,65.9
C[C@]1(O)[C@H](O)C=C2C=CO[C@@H](O[C@@H]3O[C@H](CO)[C@@H](O)[C@H](O)[C@H]3O)[C@@H]21,> 10,> 10,> 10,> 10,> 10,–,–,–
C[C@]1(O)C[C@@H](O)[C@@H]2C[C@H](O[C@H]3C[C@@](C)(O)[C@@H]4[C@@H](O[C@H]5O[C@@H](CO)[C@H](O)[C@@H](O)[C@@H]5O)OC=C[C@@H]43)O[C@@H](O[C@H]3O[C@@H](CO)[C@H](O)[C@@H](O)[C@@H]3O)[C@@H]21,> 10,> 10,> 10,> 10,> 10,–,–,–
CC(/C=C/[C@@]1(O)C(C)(C)CCC[C@@]1(C)O)=C\C(=O)O[C@H]1[C@H](O[C@@H]2OC=C[C@H]3[C@H](O)[C@@H]4O[C@]4(CO)[C@@H]23)O[C@H](CO)[C@@H](O)[C@@H]1O,> 10,> 10,> 10,> 10,> 10,91.7,2.5,–
CC(/C=C/[C@@]1(O)C(C)(C)CCC[C@@]1(C)O[C@@H]1O[C@H](C)[C@@H](O)[C@H](O)[C@H]1O)=C\C(=O)O[C@@H]1C[C@](C)(O)[C@H]2[C@H](O[C@@H]3O[C@H](CO)[C@@H](O)[C@H](O)[C@H]3O)OC=C[C@H]21,> 10,> 10,> 10,> 10,> 10,–,–,–
C[C@@]1(O)[C@@H]2C(=C[C@H]1O[C@@H]1O[C@H](C(=O)O)[C@@H](O)[C@H](O)[C@H]1O)C=CO[C@H]2O[C@@H]1O[C@H](CO)[C@@H](O)[C@H](O)[C@H]1O,> 10,> 10,> 10,> 10,> 10,–,–,–
OCC1=C[C@@H](O)[C@]2(O[C@@H]3O[C@H](CO)[C@@H](O)[C@H](O)[C@H]3O[C@H]3O[C@@H](CO)[C@H](O)[C@@H](O)[C@@H]3O[C@@H]3O[C@H](CO)[C@@H](O)[C@H](O)[C@H]3O)C=CO[C@@H](O[C@@H]3O[C@H](CO)[C@@H](O)[C@H](O)[C@H]3O)[C@H]12,> 10,> 10,> 10,> 10,> 10,–,–,64
OCC1=C[C@@H](O)[C@]2(O[C@@H]3O[C@H](CO)[C@@H](O)[C@H](O)[C@H]3O[C@H]3O[C@@H](CO)[C@H](O)[C@@H](O)[C@@H]3O)C=CO[C@@H](O[C@@H]3O[C@H](CO)[C@@H](O)[C@H](O)[C@H]3O)[C@H]12,> 10,> 10,> 10,> 10,> 10,–,–,–
OC[C@H]1O[C@H](OC[C@H]2O[C@@H](O[C@@H]3OC=C[C@H]4[C@H](O)[C@@H]5O[C@]5(CO)[C@@H]34)[C@H](O)[C@@H](O)[C@@H]2O)[C@H](O)[C@@H](O)[C@H]1O,> 10,> 10,> 10,> 10,> 10,–,–,–
C[C@]1(O)C[C@@H](O[C@@H]2O[C@H](CO)[C@@H](O)[C@H](O)[C@H]2O)[C@@H]2C=CO[C@@H](O[C@@H]3O[C@H](CO)[C@@H](O)[C@H](O)[C@H]3O)[C@@H]21,> 10,> 10,> 10,> 10,> 10,–,–,–
C[C@]1(O)C[C@@H](O)[C@@H]2C=CO[C@@H](O[C@@H]3O[C@H](CO)[C@@H](O)[C@H](O[C@@H]4C[C@@H]5[C@H]([C@H](O[C@@H]6O[C@H](CO)[C@@H](O)[C@H](O)[C@H]6O)O4)[C@@](C)(O)C[C@H]5O)[C@H]3O)[C@@H]21,> 10,> 10,> 10,> 10,> 10,–,–,–
C[C@]1(O)C[C@@H](O)[C@@H]2C[C@@H](O[C@H]3C[C@@](C)(O)[C@@H]4[C@@H](O[C@H]5O[C@@H](CO)[C@H](O)[C@@H](O)[C@@H]5O)OC=C[C@@H]43)O[C@@H](O[C@H]3O[C@@H](CO)[C@H](O)[C@@H](O)[C@@H]3O)[C@@H]21,> 10,> 10,> 10,> 10,> 10,–,–,–
C[C@]1(O)C[C@@H](O)[C@]2(O)C=CO[C@@H](O[C@@H]3O[C@H](CO)[C@@H](O)[C@H](O)[C@H]3O)[C@@H]21,> 10,> 10,> 10,> 10,> 10,–,–,–
CC(/C=C/[C@@]1(O)C(C)(C)CCC[C@@]1(C)O)=C\C(=O)O[C@@H]1C[C@](C)(O)[C@H]2[C@H](O[C@@H]3O[C@H](CO)[C@@H](O)[C@H](O)[C@H]3O)OC=C[C@H]21 [REHMAGLUTOSIDE F],> 10,> 10,> 10,> 10,> 10,–,–,63.4
OCC1=C[C@@H](O)[C@@H]2C=CO[C@@H](O[C@@H]3O[C@H](CO)[C@@H](O)[C@H](O)[C@H]3O)[C@H]12 [AUCUBIN],> 10,> 10,> 10,> 10,> 10,–,–,–
O=C(O[C@H]1[C@@H]2C=CO[C@@H](O[C@@H]3O[C@H](CO)[C@@H](O)[C@H](O)[C@H]3O)[C@@H]2[C@@]2(CO)O[C@@H]12)c1ccc(O)cc1 [CATALPOSIDE],> 10,> 10,> 10,> 10,> 10,–,–,–
OCC1=C[C@@H](O)[C@]2(O[C@@H]3O[C@H](CO)[C@@H](O)[C@H](O)[C@H]3O)C=CO[C@@H](O[C@@H]3O[C@H](CO)[C@@H](O)[C@H](O)[C@H]3O)[C@H]12,> 10,> 10,> 10,> 10,> 10,–,–,–
COc1cc(/C=C/C(=O)CC(=O)/C=C/c2ccc(O)c(OC)c2)ccc1O [CURCUMIN],–,–,–,–,–,93.4,0.52,–
